# Test results published in ChEMBL document CHEMBL3399995, “Synthesis and biological evaluation of benzimidazole acridine derivatives as potential DNA-binding and apoptosis-inducing agents” (Bioorg Med Chem, 2015).
# The source made the active and inactive calls. No cut-off for these calls is given here.
# Columns and labels:
# [1] = system: K562; experiment: Antiproliferative activity against human K562 cells after 48 hrs by MTT assay; type: functional, cell-based; conditions: K562, 48 h
# How it was run: (§1)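 Cells were grown at 37 °C in 5% CO₂ with 10% FBS, penicillin and streptomycin. Media were IMDM for K562; DMEM for HepG-2, A-375, U-118 MG and A172; RPMI 1640 for CNE-2 and HeLa; MEM-EBSS for U251. MTT (5 mg/mL) was added for 4 h at 37 °C, formazan dissolved in DMSO, and A490 read. IC50 is the concentration giving 50% growth inhibition.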
# [2] = system: HepG2; experiment: Antiproliferative activity against human HepG2 cells after 48 hrs by MTT assay; type: functional, cell-based; conditions: HepG2, 48 h; how it was run: as §1
# [3] = target: T1, DNA topoisomerase 1 (Homo sapiens) (UniProt P11387); experiment: Inhibition of recombinant human DNA topoisomerase 1 assessed as relaxation of plasmid DNA pBR322 at 50 uM by agarose gel electrophoresis
# T1 sequence (whole entry): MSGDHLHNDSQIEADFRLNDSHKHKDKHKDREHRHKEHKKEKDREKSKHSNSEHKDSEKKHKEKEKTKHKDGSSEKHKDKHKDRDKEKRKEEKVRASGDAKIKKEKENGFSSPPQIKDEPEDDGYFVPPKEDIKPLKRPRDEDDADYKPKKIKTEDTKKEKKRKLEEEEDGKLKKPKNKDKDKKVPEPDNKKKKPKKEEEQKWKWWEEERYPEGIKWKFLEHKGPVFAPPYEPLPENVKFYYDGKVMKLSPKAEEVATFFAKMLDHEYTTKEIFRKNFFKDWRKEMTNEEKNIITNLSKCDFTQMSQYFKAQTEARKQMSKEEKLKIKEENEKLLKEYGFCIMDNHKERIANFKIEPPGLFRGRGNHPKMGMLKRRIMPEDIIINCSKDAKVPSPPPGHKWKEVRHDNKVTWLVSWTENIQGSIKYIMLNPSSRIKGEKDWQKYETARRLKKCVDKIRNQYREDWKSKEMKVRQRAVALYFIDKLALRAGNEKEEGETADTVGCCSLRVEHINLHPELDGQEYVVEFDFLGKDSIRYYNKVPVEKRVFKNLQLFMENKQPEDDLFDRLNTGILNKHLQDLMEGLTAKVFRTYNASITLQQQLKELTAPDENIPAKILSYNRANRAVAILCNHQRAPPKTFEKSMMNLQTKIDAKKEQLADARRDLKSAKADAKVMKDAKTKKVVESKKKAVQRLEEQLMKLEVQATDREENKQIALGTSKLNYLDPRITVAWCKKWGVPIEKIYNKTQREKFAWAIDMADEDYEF
# How it was run: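 pBR322 (100 ng) was incubated with 1.0 unit recombinant human topoisomerase I and compound (50 μM) at 37 °C for 30 min. Relaxation buffer was 35 mM Tris-HCl pH 8.0, 5 mM MgCl2, 72 mM KCl, 0.01% BSA, 2 mM spermidine, 5 mM DTT. Products were resolved on 1% agarose in TAE at 100 V for 25 min and stained with ethidium bromide.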
# [4] = system: U-251; experiment: Antiproliferative activity against human U251 cells after 48 hrs by MTT assay; type: functional, cell-based; conditions: U-251, 48 h; how it was run: as §1
# [5] = system: A-375; experiment: Antiproliferative activity against human A375 cells after 48 hrs by MTT assay; type: functional, cell-based; conditions: A-375, 48 h; how it was run: as §1
# [6] = Antiproliferative activity against human A172 cells after 48 hrs by MTT assay; type: functional, cell-based; conditions: A 172, 48 h; how it was run: as §1
# [7] = system: HeLa; experiment: Antiproliferative activity against human HeLa cells after 48 hrs by MTT assay; type: functional, cell-based; how it was run: as §1
# [8] = Antiproliferative activity against human CNE2 cells after 48 hrs by MTT assay; type: functional, cell-based; conditions: CNE-2, 48 h; how it was run: as §1
# [9] = Antiproliferative activity against human U118MG cells after 48 hrs by MTT assay; type: functional, cell-based; conditions: U-118-MG; how it was run: as §1
# [10] = system: Calf thymus DNA; experiment: Binding affinity to calf thymus DNA after 3 mins by UV-vis absorption spectra analysis; type: nucleic-acid assay, Bos taurus
# How it was run: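 ct DNA titration of the compound (40 μM) in 10 mM Tris-HCl, 10 mM NaCl, pH 7.0, at [DNA]/[compound] 0–1.0, in a 1.0 cm quartz cell. Samples sat 3 min before UV-vis spectra were recorded. Kb was taken as the slope-to-intercept ratio of [DNA]/(εa−εf) plotted against [DNA].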
# [11] = system: Calf thymus DNA; experiment: Binding affinity to calf thymus DNA after 3 mins by fluorescence absorption spectroscopy; type: nucleic-acid assay; conditions: Bos taurus
# How it was run: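 Fluorescence titration of the compound (3.75 μM final) in 10 mM Tris-HCl, 10 mM NaCl, pH 7.0, with ct DNA at 0, 1, 2, 3, 4 and 5 μM final. Samples sat 3 min before emission spectra were recorded. The binding constant came from the Stern-Volmer fit F0/F = 1 + K[Q], with [Q] the DNA concentration.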
# [12] = system: K562; experiment: Induction of apoptosis in human K562 cells assessed as necrotic cells at 2.5 uM by annexin V-FITC/propidium iodide staining-based flow cytometry (reference value: 0.203%); type: functional
# [13] = system: K562; experiment: Induction of apoptosis in human K562 cells assessed as viable cells at 2.5 uM by annexin V-FITC/propidium iodide staining-based flow cytometry (reference value: 98.9%); type: functional; conditions: read-out: Activity
# [14] = system: K562; experiment: Induction of apoptosis in human K562 cells assessed as necrotic cells at 10 uM by annexin V-FITC/propidium iodide staining-based flow cytometry (reference value: 0.203%); type: functional
# [15] = system: K562; experiment: Induction of apoptosis in human K562 cells assessed as viable cells at 10 uM by annexin V-FITC/propidium iodide staining-based flow cytometry (reference value: 98.9%); type: functional; conditions: read-out: Activity
# [16] = system: K562; experiment: Induction of apoptosis in human K562 cells assessed as activation of caspase 3 at 10 uM after 48 hrs by Western blot analysis; type: functional, cell-based
# How it was run: (§2)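 K562 cells in 6 cm dishes were exposed to 1, 5 or 10 μM for 48 h, then lysed at 0 °C for 0.5 h and spun at 20,000 g for 10 min. Protein was measured by BCA. Lysates were run on 12% SDS-PAGE and transferred to PVDF. Membranes were blocked in 5% milk for 1 h, then given primary antibody overnight at 4 °C.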
# [17] = system: K562; experiment: Induction of apoptosis in human K562 cells assessed as activation of caspase 7 at 10 uM after 48 hrs by Western blot analysis; type: functional, cell-based; how it was run: as §2
# [18] = system: K562; experiment: Induction of apoptosis in human K562 cells assessed as activation of caspase 9 at 10 uM after 48 hrs by Western blot analysis; type: functional, cell-based; how it was run: as §2
# [19] = system: K562; experiment: Induction of apoptosis in human K562 cells assessed as PARP cleavage at 10 uM after 48 hrs by Western blot analysis; type: functional, cell-based; how it was run: as §2
# [20] = system: K562; experiment: Induction of apoptosis in human K562 cells assessed as downregulation of Bcl-xL protein expression at 10 uM after 48 hrs by Western blot analysis; type: functional, cell-based; how it was run: as §2
# [21] = system: K562; experiment: Induction of apoptosis in human K562 cells assessed as loss of mitochondrial membrane potential at 2.5 uM using JC-1 staining by fluorescence assay; type: functional, cell-based
# How it was run: (§3)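 Mitochondrial membrane potential in treated K562 cells (0, 2.5, 10 μM) was measured with a JC-1 kit. Red fluorescence marks high potential and green marks low. CCCP at 10 μM served as positive control.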
# [22] = system: K562; experiment: Induction of apoptosis in human K562 cells assessed as loss of mitochondrial membrane potential at 10 uM using JC-1 staining by fluorescence assay; type: functional, cell-based; how it was run: as §3
# [23] = system: K562; experiment: Induction of apoptosis in human K562 cells assessed as apoptotic cells at 10 uM by annexin V-FITC/propidium iodide staining-based flow cytometry (reference value: 0.162%)
# [24] = system: K562; experiment: Induction of apoptosis in human K562 cells assessed as early apoptotic cells at 10 uM by annexin V-FITC/propidium iodide staining-based flow cytometry (reference value: 0.709%)
# [25] = system: K562; experiment: Induction of apoptosis in human K562 cells assessed as early apoptotic cells at 2.5 uM by annexin V-FITC/propidium iodide staining-based flow cytometry (reference value: 0.709%)
# [26] = system: K562; experiment: Induction of apoptosis in human K562 cells assessed as late apoptotic or necrotic cells at 2.5 uM by annexin V-FITC/propidium iodide staining-based flow cytometry (reference value: 0.162%)
compound,measurement,setting,value
Cc1ccc2nc3ccccc3c(NCc3nc4ccccc4[nH]3)c2c1,IC50,[1],12.3 µM
same,IC50,[2],38.8 µM
same,inhibition,[3],Active
CCc1ccc2nc3ccccc3c(NCc3nc4ccccc4[nH]3)c2c1,IC50,[1],7.52 µM
same,IC50,[2],> 50 µM
same,inhibition,[3],Active
Fc1ccc2c(NCc3nc4ccccc4[nH]3)c3ccccc3nc2c1,IC50,[1],28.5 µM
same,IC50,[2],10.7 µM
same,inhibition,[3],Active
Fc1cc2nc3ccccc3c(NCc3nc4ccccc4[nH]3)c2cc1F,IC50,[1],17.4 µM
same,IC50,[2],25.7 µM
same,inhibition,[3],Active
COc1cccc2c(NCc3nc4ccccc4[nH]3)c3ccccc3nc12,IC50,[1],7.46 µM
same,IC50,[2],28.5 µM
same,inhibition,[3],Active
c1ccc2[nH]c(-c3ccc(Nc4c5ccccc5nc5ccccc45)cc3)nc2c1,IC50,[1],2.82 µM
same,IC50,[2],> 50 µM
same,inhibition,[3],Active
COc1cccc2c(Nc3nc4ccccc4[nH]3)c3ccccc3nc12,IC50,[1],7.2 µM
same,IC50,[2],6.32 µM
same,inhibition,[3],Active
COc1ccc2c(NCc3nc4ccccc4[nH]3)c3ccccc3nc2c1,IC50,[1],15.2 µM
same,IC50,[2],15.4 µM
same,inhibition,[3],Active
c1ccc2[nH]c(CNc3c4ccccc4nc4ccccc34)nc2c1,IC50,[1],11.2 µM
same,IC50,[2],> 50 µM
same,inhibition,[3],Active
COc1ccc2nc3ccccc3c(NCc3nc4ccccc4[nH]3)c2c1,IC50,[1],4.68 µM
same,IC50,[2],8.92 µM
same,inhibition,[3],Active
CCCCc1ccc2nc3ccccc3c(NCc3nc4ccccc4[nH]3)c2c1,IC50,[1],2.68 µM
same,IC50,[2],8.11 µM
same,IC50,[4],2.39 µM
same,IC50,[5],3.2 µM
same,IC50,[6],2.86 µM
same,IC50,[7],2.76 µM
same,IC50,[8],2.62 µM
same,IC50,[9],1.98 µM
same,Kb,[10],1.88 ×10⁵ /M
same,Activity,[11],Active
same,inhibition,[3],Active
same,Activity,[12],0.55%
same,viability at 2.5 µM,[13],83.3%
same,Activity,[14],1.37%
same,viability at 10 µM,[15],30.8%
same,Activity,[16],Active
same,Activity,[17],Active
same,Activity,[18],Active
same,Activity,[19],Active
same,Activity,[20],Active
same,Activity,[21],Active
same,Activity,[22],Active
same,apoptotic cells at 10 µM,[23],10.6%
same,early apoptotic cells at 10 µM,[24],57.3%
same,early apoptotic cells at 2.5 µM,[25],14.9%
same,late apoptotic or necrotic cells at 2.5 µM,[26],1.27%
Clc1ccc2nc3ccccc3c(NCc3nc4ccccc4[nH]3)c2c1,IC50,[1],11.8 µM
same,IC50,[2],40.6 µM
same,inhibition,[3],Active
Cc1ccc2c(NCc3nc4ccccc4[nH]3)c3ccccc3nc2c1,IC50,[1],25.1 µM
same,IC50,[2],32.6 µM
same,inhibition,[3],Active
c1ccc2[nH]c(Sc3c4ccccc4nc4ccccc34)nc2c1,IC50,[1],14 µM
same,IC50,[2],> 50 µM
same,inhibition,[3],Active
c1ccc2[nH]c(Nc3c4ccccc4nc4ccccc34)nc2c1,IC50,[1],> 50 µM
same,IC50,[2],4.01 µM
same,inhibition,[3],Active
Cc1cccc2c(NCc3nc4ccccc4[nH]3)c3ccccc3nc12,IC50,[1],42.6 µM
same,IC50,[2],> 50 µM
same,inhibition,[3],Active
COc1ccc2nc3ccccc3c(Nc3nc4ccccc4[nH]3)c2c1,IC50,[1],8.63 µM
same,IC50,[2],4.53 µM
same,inhibition,[3],Active
